Converted amounts (≈) assume the structure as drawn.

A short description of test [1]: Inhibitory activity against NC-1 binding to N-36/C-34 peptide complex. It counts as functional. In outline: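 Sandwich ELISA: N-36 (2 μM) preincubated with graded compound 30 min at 37 °C, then C-34 (2 μM) added for 30 min at 37 °C. Mixture captured on wells coated with rabbit anti-N36(L6)C34 IgG (10 μg/mL), detected with mAb NC-1, biotin anti-mouse IgG, streptavidin-HRP and TMB; A450 read; IC50 via Calcusyn.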

The nature of test [2]: Inhibitory activity against HIV-I mediated cytopathic effect in MT-2 cells. It counts as functional, cell-based. Conditions: Human immunodeficiency virus 1, MT2. In a few lines:
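1×10^4 MT-2 cells infected with diluted HIV-1 IIIB in RPMI 1640 with 10% FBS, graded compound concentrations; medium changed during culture. On day 6 post-infection, XTT (1 mg/mL) added, formazan read at 450 nm after 4 h; percent CPE inhibition and IC50 calculated.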
In general terms: Cytopathic effects are the visible damage that an infection or toxin causes in cultured cells.

Test [3] in a line: Inhibitory activity against HIV-I mediated H9 cells fusion. It counts as functional, cell-based, Human immunodeficiency virus 1. In outline:
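Dye transfer fusion assay: BCECF-AM-labeled H9/HIV-1 IIIB cells co-cultured with MT-2 cells (1:10) for 2 h at 37 °C with or without compound. Fused and unfused labeled cells counted by fluorescence microscopy; percent inhibition and IC50 derived.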

In test [4] the test system is Human immunodeficiency virus 1. As to the kind of experiment: Selectivity index was determined by CC50/IC50 for Cytopathic effect. It counts as functional. In outline: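 Ratio of CC50 (XTT viability in uninfected MT-2 cells) to IC50 from HIV-1 IIIB CPE protection in MT-2 cells (XTT read-out, day 6).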
Test [5] concerns MT-2 cells (Homo sapiens). The experiment in a line: In vitro for the cytotoxicity in MT-2 cells.

One may read the IC50 as the midpoint of a concentration-inhibition curve. High values mean weaker potency, low ones greater potency. In general, CC50 refers to the concentration that lowers cell viability or growth by half. High values mean better tolerance by the cells, low ones harm at low concentration. For the compound `C=C[C@H]1CN2CC[C@H]1C[C@@H]2[C@@H](OC(=O)c1ccc(OC)cc1)c1ccnc2ccccc12`, the IC50 in test [1], in test [2] and in test [3] was more than 100 µg/mL throughout. In test [4], this compound had a Selectivity index of less than 1. The compound also came in with a CC50 in test [5] of 74.1 µg/mL (≈ 173 µM).

Regarding `COc1ccc(S(=O)(=O)O)cc1/N=N/c1c(S(=O)(=O)O)cc2cc(Nc3nc(Nc4ccccc4)nc(Nc4cc(C)c(/N=N/c5cc(S(=O)(=O)O)cc6cc(S(=O)(=O)O)cc(O)c56)cc4OC)n3)ccc2c1O`, the values for the IC50 in test [1], in test [2] and in test [3] were 0.73 µg/mL (≈ 0.67 µM), 8.29 µg/mL (≈ 7.61 µM) and 4.95 µg/mL (≈ 4.55 µM), respectively. In addition, the Selectivity index in test [4] worked out at 35.2. The same compound yielded a CC50 in test [5] of 292 µg/mL (≈ 268 µM).

Regarding `Cc1ccc(/N=N/c2c(S(=O)(=O)O)cc3cc(S(=O)(=O)O)cc(Nc4nc(Cl)nc(N(C)c5ccccc5)n4)c3c2O)c(S(=O)(=O)O)c1`, the 50% inhibitory concentration (IC50) in test [1] was determined as 3.18 µg/mL (≈ 4.32 µM); in test [2], 30.8 µg/mL (≈ 41.8 µM); in test [3], 21.85 µg/mL (≈ 29.7 µM). In test [4], this compound yielded a Selectivity index of 9.43. In test [5], this compound gave a CC50 of 290 µg/mL (≈ 394 µM).

In the case of `Cc1ccc(N(C(=O)Nc2ccccc2)C(C)c2nc(O)c3ccccc3n2)c(C)c1` (stereo not given), the 50% inhibitory concentration (IC50) in test [1], in test [2] and in test [3] was more than 100 µg/mL in each case. In addition, the Selectivity index in test [4] is less than 1. In test [5], this compound gave a CC50 of 40.8 µg/mL (≈ 98.8 µM).

As to `C/C(=N/OC(=O)NS(=O)(=O)c1ccc(C)cc1)c1cc2ccccc2oc1=O`, the IC50 in test [1], in test [2] and in test [3] was more than 100 µg/mL throughout. For the same compound, the Selectivity index in test [4] was less than 1. Moreover, the CC50 in test [5] was 286 µg/mL (≈ 714 µM).

As to `O=C(Nc1ccc(Cl)c(Cl)c1)O/N=C(/c1ccccc1)c1ccc(-c2ccccc2)cc1`, the IC50 in test [1], in test [2] and in test [3] was more than 100 µg/mL in each case. Further, the Selectivity index in test [4] was less than 1. Moreover, half-maximal cytotoxicity in test [5] (CC50) was put at 74.7 µg/mL (≈ 162 µM).

Take `Cc1ccc(N(C(=O)Nc2cccc(Cl)c2)C(C)c2nc(O)c3ccccc3n2)c(C)c1` (stereo not given): the IC50 in test [1], in test [2] and in test [3] was more than 100 µg/mL each time. The Selectivity index in test [4] is less than 1. This compound displayed a CC50 in test [5] of 54 µg/mL (≈ 121 µM).

Consider `CC[C@H]1CN2CC[C@H]1C[C@@H]2[C@@H](OC(=O)c1ccccc1Cl)c1ccnc2ccc(OC)cc12`, for which the 50% inhibitory concentration (IC50) in test [1] was more than 100 µg/mL; in test [2], more than 100 µg/mL; in test [3], 59.78 µg/mL (≈ 129 µM). For the same compound, the Selectivity index in test [4] is less than 1. Further, in test [5], the CC50 turned out to be 41.3 µg/mL (≈ 88.9 µM).

With `Cc1ccc(N(C(=O)Nc2ccc(Cl)c(Cl)c2)C(C)c2nc(O)c3ccccc3n2)c(C)c1` (stereo not given), the IC50 in test [1], in test [2] and in test [3] was more than 100 µg/mL in each case. Besides, the Selectivity index in test [4] is less than 1. The compound also gave a CC50 in test [5] of 39.2 µg/mL (≈ 81.5 µM).

As to `O=C(Nc1cc([N+](=O)[O-])ccc1-c1ccc([N+](=O)[O-])cc1)c1ccc([N+](=O)[O-])cc1Cl`, the 50% inhibitory concentration (IC50) in test [1], in test [2] and in test [3] was more than 100 µg/mL each time. Further, the Selectivity index in test [4] is less than 1. Further, the midpoint of cytotoxicity in test [5], the CC50, lay at 47.2 µg/mL (≈ 107 µM).

Take `CC(Nc1ccccc1Cl)c1nc2ccccc2c(=O)n1Cc1ccccc1` (stereo not given): the IC50 in test [1], in test [2] and in test [3] was more than 100 µg/mL each time. The compound also had a Selectivity index in test [4] of less than 1. This compound came in with a CC50 in test [5] of 86.8 µg/mL (≈ 223 µM).

For `COc1ccc2c(c1)CCCC2=NOC(=O)Nc1ccccc1-c1ccccc1`, the IC50 in test [1], in test [2] and in test [3] was more than 100 µg/mL each time. The Selectivity index in test [4] is less than 1. The compound also showed a CC50 in test [5] of 46.8 µg/mL (≈ 121 µM).

As for `Cc1ccc(C(=O)Nc2cccc(C(=O)N/N=C/c3ccc(Br)cc3)c2)cc1`, the IC50 in test [1], in test [2] and in test [3] was more than 100 µg/mL in each case. This compound also had a Selectivity index in test [4] of less than 1. For the same compound, it took 24.9 µg/mL (≈ 57.1 µM) to reach half-maximal cytotoxicity in test [5] (CC50).

With `COC(=O)c1cc(C(=O)OC)cc(N(C(=O)Nc2ccc(Cl)c(Cl)c2)C(C)c2nc3ccccc3c(=O)n2Cc2ccccc2)c1` (stereo not given), the IC50 in test [1], in test [2] and in test [3] was more than 100 µg/mL in each case. Besides, the Selectivity index in test [4] is less than 1. The compound further had a CC50 in test [5] of 20.9 µg/mL (≈ 31.8 µM).

Take `CC(c1nc2ccc(Cl)cc2c(=O)n1Cc1ccccc1)N(C(=O)c1ccc([N+](=O)[O-])cc1)c1ccc(F)cc1` (stereo not given): the IC50 in test [1], in test [2] and in test [3] was more than 100 µg/mL each time. In test [4], the Selectivity index is less than 1. Besides, in test [5], the cytotoxic concentration (CC50) is 30.2 µg/mL (≈ 54.2 µM).

Regarding `O=P(CCP(c1ccccc1)c1ccccc1)(c1ccccc1)c1ccccc1`, the results for the IC50 in test [1], in test [2] and in test [3] were more than 100 µg/mL, more than 100 µg/mL and 52.27 µg/mL (≈ 126 µM), respectively. Moreover, in test [4], the Selectivity index was less than 1. Further, it took 28.9 µg/mL (≈ 69.7 µM) to reach half-maximal cytotoxicity in test [5] (CC50).

Source of the values: ChEMBL document CHEMBL1132348, “Structure-based identification of small molecule antiviral compounds targeted to the gp41 core structure of the human immunodeficiency virus type 1” (J Med Chem, 1999).
